According to paper PMC3088362 (Journal of the American Society for Mass Spectrometry, 2010):
Blank lines part the entries; values can stand above or below the compound they belong to.

How the values were obtained:
Type in all cases: biochemical
[1] = target: T1, human TPST-2 (Homo sapiens, UniProt O60704); test: LC-MS initial-velocity kinetics, Reaction 2: sulfation of sY15CCR8
T1 sequence (O60704 25-377 limits assumed): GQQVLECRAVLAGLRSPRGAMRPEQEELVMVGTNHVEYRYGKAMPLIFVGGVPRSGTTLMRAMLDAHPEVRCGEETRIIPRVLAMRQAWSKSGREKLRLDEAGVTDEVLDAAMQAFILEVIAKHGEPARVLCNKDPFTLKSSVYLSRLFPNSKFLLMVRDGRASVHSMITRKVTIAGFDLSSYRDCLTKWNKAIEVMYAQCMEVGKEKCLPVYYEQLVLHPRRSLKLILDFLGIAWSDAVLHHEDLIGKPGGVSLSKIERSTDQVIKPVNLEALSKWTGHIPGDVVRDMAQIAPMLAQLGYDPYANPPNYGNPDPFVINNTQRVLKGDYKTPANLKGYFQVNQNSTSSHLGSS
Method in brief: (§1)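 Enzyme was soluble HPC4-epitope-tagged human TPST-2 (transferrin signal peptide), affinity-purified from stably transfected CHO-K1 cells. PAPS and peptide were varied as a matrix in 20 mM MOPS pH 7.5, 100 mM NaCl, 10% glycerol at 30 °C. Reactions started with 250–750 nM enzyme, ran 6–20 min, and were quenched with methanol (0.5 µM final internal standard). Product was read by RP-LC negative-ESI SIM against a calibration curve. Data were fit to the ping-pong equation; kcat/Km came from fitted constants.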

[2] = target: T1, human TPST-2; test: 35S-sulfation of factor IX by TPST-2; settings: with (lane 1) or without (lane 2) TPST-2; 6 h at 37°C, pH 6.9; autoradiography
[3] = target: T1, human TPST-2; test: Product inhibition by PAP, Reaction 1
Method in brief: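 Initial rates of nonCCR8 sulfation by HPC4-purified soluble human TPST-2 were measured at fixed PAP levels. Buffer was 20 mM MOPS pH 7.5, 100 mM NaCl, 10% glycerol, 30 °C. Reactions were quenched with methanol containing internal standard, and product was quantified by LC-ESI-MS SIM. Data were fit by nonlinear regression to competitive or noncompetitive inhibition equations. Two or three independent experiments.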

[4] = target: T1, human TPST-2; test: Product inhibition by PAP, Reaction 2; settings: pH 7.5, 30°C
[5] = target: T1, human TPST-2; test: LC-MS initial-velocity kinetics, Reaction 1: sulfation of nonCCR8
Method in brief: as §1

Compound: VTDsYYYPDI [sY15CCR8]
specificity constant kcat/Km of sY15CCR8 ([1]; Reaction 2, for sY15CCR8, calculated from Table 1 values): 430 M⁻¹ s⁻¹ | estimated Vmax ([1]; Reaction 2, from intercept replots, pH 7.5, 30°C): 1.7 mU/mg protein | substrate preference by specificity constants, Reaction 2 ([1]; sY15CCR8 compared with PAPS): preferred than PAPS | substrate suitability by kcat/Km ([1]; sY15CCR8 compared with nonCCR8): more suitable substrate than nonCCR8

Compound: Nc1ncnc2c1ncn2[C@@H]1O[C@H](COP(=O)(O)OS(=O)(=O)O)[C@@H](OP(=O)(O)O)[C@H]1O [PAPS, 3′-phosphoadenosine 5′-phosphosulfate, reference compound]
substrate preference by specificity constants, Reaction 1 ([5]; PAPS compared with nonCCR8): preferred substrate over nonCCR8 | specificity constant kcat/Km for PAPS ([5]; Reaction 1, for PAPS, calculated from Table 1 values): 590 M⁻¹ s⁻¹ | specificity constant kcat/Km of PAPS ([1]; Reaction 2, for PAPS, calculated from Table 1 values): 280 M⁻¹ s⁻¹

More lines, main results first:

35S-sulfuryl group transfer to factor IX [2]: occurred only in the presence TPST-2
Compound: factor IX: recombinant human factor IX, BeneFIX, Wyeth Pharmaceuticals Inc.

KI', product inhibition constant for PAP versus nonCCR8 ([3]; Reaction 1, pH 7.5, 30°C, mean of two or three independent experiments): 1200 nM | PAP inhibition mode with respect to PAPS ([4]; PAPS varied 5-25 µM, sY15CCR8 25 µM): competitively | PAP inhibition mode with respect to sY15CCR8 ([4]; sY15CCR8 varied 5-25 µM, PAPS 25 µM): noncompetitively
Compound: Nc1ncnc2c1ncn2[C@@H]1O[C@H](COP(=O)(O)O)[C@@H](OP(=O)(O)O)[C@H]1O [PAP]
PAP inhibition patterns, Reaction 1, compared with Reaction 2 ([3]; Reaction 1, with respect to PAPS and nonsulfated CCR8, data not shown): The same PAP inhibition patterns were observed with respect to PAPS and nonsulfated CCR8 substrates

specificity constant kcat/Km ([5]; Reaction 1, for nonCCR8, calculated from Table 1 values): 270 M⁻¹ s⁻¹ | estimated Vmax ([5]; Reaction 1, calculated from intercept replots, pH 7.5, 30°C): 6.7 mU/mg protein | Km of nonsulfated CCR8 peptide relative to monosulfated peptide ([5]; ratio to Km of sY15CCR8): at least five
Compound: VTDYYYPDI [nonCCR8]
